The target of assay [1] is T1, Growth hormone secretagogue receptor type 1 (Homo sapiens, UniProt Q92847). Description: Antagonist activity at human GHS-R1a transfected in CHO cells assessed as inhibition of ghrelin-induced intracellular calcium mobilization measured over 60 secs by fluo-4AM dye-based fluorometric method. It counts as functional, cell-based. For orientation: Calcium flux is commonly read through the fluorescence of an indicator in the cells.

Assay [2] addresses T1, Growth hormone secretagogue receptor type 1. Description: Antagonist activity at human GHS-R1a transfected in mouse LTK cells after 6 hrs by CRE/luciferase reporter gene assay in presence of ghrelin and rolipram. It counts as functional, cell-based. An outline of the steps: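 Mouse LTK- cells stably carrying a CMV minimal promoter–3×CRE–luciferase construct, incubated 6 h with rolipram, saturating ghrelin and varied compound concentrations. Cells were then lysed and luminescence read. IC50 fitted from the curves.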

For assay [3] the target is unchanged. The experiment in a line: Partial agonist activity at human GHS-R1a expressed in HEK293T cells at 10^-5 M after 45 mins by HTRF-based IP3 turnover assay. It counts as functional, cell-based. The conditions noted are these: HEK-293T. A general note: In TR-FRET formats the signal depends on donor and acceptor labels being close together.
The target is the same in assay [4]. Description: Displacement of [125I]-His9-ghrelin from human GHS-R1a transfected in pig LLC PK-1 cell membranes after 60 mins by gamma counting method. An outline of the steps: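 Competition binding on membranes from LLC PK-1 cells transfected with GHS-R1a, using 0.3 nM ¹²⁵I-His9-ghrelin against increasing compound concentrations. Ki derived from the binding curves.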
A general note: Displacement assays read how much labelled ligand stays bound in the presence of the test substance.

The target is the same in assay [5]. Description: Antagonist activity at human GHS-R1a expressed in HEK293T cells assessed as inhibition of ghrelin-induced stimulation at 10^-5 M after 45 mins by HTRF-based IP3 turnover assay. It counts as functional, cell-based. The conditions noted are these: HEK-293T.
Assay [6] has the same target. The experiment in a line: Competitive binding affinity to human SNAP-tagged GHS-R1a expressed in HEK293T cells incubated at 4 degC for 3 hrs or at room temperature for 1 hr by Tag-lite assay. It counts as cell-based, HEK-293T. An outline of the steps:
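Tag-lite binding measured by FRET between terbium cryptate attached to SNAP-tag-fused GHS-R1a and a red fluorescent high-affinity ghrelin ligand. Ki obtained from the fluorescent binding data.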

For assay [7] the target is unchanged. Description: Agonist activity at human GHS-R1a expressed in HEK293T cells after 45 mins by HTRF-based IP3 turnover assay. It counts as functional, cell-based, HEK-293T. The conditions noted are these: for Emax: HEK-293T.
For assay [8] the target is unchanged. Description: Inverse agonist activity at human GHS-R1a expressed in HEK293T cells after 45 mins by HTRF-based IP3 turnover assay. It counts as functional, cell-based, HEK-293T. Conditions: for Emax: HEK-293T.

pEC50, pIC50, pKi: −log10 of the molar value. Active and inactive are the calls of the source. No cut-off for these calls is given here.

T1 sequence (Q92847 whole entry): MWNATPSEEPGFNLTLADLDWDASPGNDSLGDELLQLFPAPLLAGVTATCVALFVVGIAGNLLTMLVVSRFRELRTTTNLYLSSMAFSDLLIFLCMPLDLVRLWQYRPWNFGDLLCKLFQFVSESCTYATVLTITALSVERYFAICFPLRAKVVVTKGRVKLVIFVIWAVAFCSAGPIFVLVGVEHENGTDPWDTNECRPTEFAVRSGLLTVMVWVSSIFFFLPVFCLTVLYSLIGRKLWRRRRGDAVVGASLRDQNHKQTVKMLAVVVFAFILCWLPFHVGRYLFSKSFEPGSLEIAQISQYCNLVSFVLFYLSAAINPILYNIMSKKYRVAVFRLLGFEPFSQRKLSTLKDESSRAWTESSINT

What is called pIC50 is the negative decadic logarithm of the IC50, by convention in mol/L. Usually pKi stands for −log10 of the Ki, conventionally taken in molar units. Low readings indicate a high Ki, high ones a low Ki. For `COc1ccc(Cn2c([C@@H](Cc3ccccc3)NC(C)=O)nnc2[C@@H](Cc2c[nH]c3ccccc23)NC(=O)c2cc(F)cc(F)n2)cc1`, the pIC50 in assay [1] and in assay [2] was 8.40 throughout. Further, the outcome in assay [3] was Active. In assay [4], this compound had a pKi of 7.96.
Regarding `COc1ccc(Cn2c([C@H](Cc3c[nH]c4ccccc34)NC=O)nnc2[C@@H](Cc2c[nH]c3ccccc23)NC(=O)c2ccccn2)cc1`, the figures for the pIC50 in assay [1] and in assay [2] were 5.92 and 6.39, respectively. In addition, the pKi in assay [4] was 6.81.
On to `COc1ccc(Cn2c([C@@H](Cc3ccccc3)NC(C)=O)nnc2[C@@H](Cc2c[nH]c3ccccc23)NC(=O)c2ncccc2F)cc1`, for which the pIC50 in assay [1] and in assay [2] was 8.70 each time. The result in assay [3] was Active. For the same compound, the pKi in assay [4] is 8.40.
As for `COc1ccc(Cn2c([C@@H](Cc3ccccc3)NC(C)=O)nnc2[C@@H](Cc2c[nH]c3ccccc23)NC(=O)CO)cc1`, the pIC50 in assay [1] was 8.70; in assay [2] it was 8.10. Also, in assay [5], the inhibition entry was “Active”. Besides, the result in assay [3] was Active. In assay [4], this compound showed a negative logarithm of the Ki (pKi) of 9.10.
Broadly, the pEC50 is the EC50 on a negative log10 scale, so that one unit is a factor of ten. A lower pEC50 goes with a high EC50. In assay [6], `COC(=O)C(CC(C)C)C(=O)N[C@H](Cc1c[nH]c2ccccc12)c1nnc([C@@H](Cc2c[nH]c3ccccc23)NC(=O)[C@@H](N)CCCCN)n1Cc1ccc(OC)cc1` (mixture of isomers) showed a negative logarithm of the Ki (pKi) of 7.77. In addition, in assay [7], the negative logarithm of the EC50 (pEC50) is 7.70 and the Emax came to 81%.
For `COc1ccc(Cn2c([C@H](Cc3c[nH]c4ccccc34)NC(C)=O)nnc2[C@@H](Cc2c[nH]c3ccccc23)NC(=O)c2ccccn2)cc1`, the pIC50 in assay [1] was 6.72; in assay [2] it was 7.00. In addition, the pKi in assay [4] is 7.21.
For `COc1ccc(Cn2c([C@@H](Cc3ccccc3)NC=O)nnc2[C@@H](Cc2c[nH]c3ccccc23)NC(=O)C(C)(C)N)cc1`, the pIC50 in assay [1] is 7.37; in assay [2], 6.95. Besides, the pKi in assay [4] is 7.23.
Take `COc1ccc(Cn2c([C@H](N)Cc3ccccc3)nnc2[C@@H](Cc2c[nH]c3ccccc23)NC(=O)C(C)(C)N)cc1`: the pIC50 in assay [1] is 6.87; in assay [2], 6.94. In addition, the pKi in assay [4] was 6.81.
Consider `COc1ccc(Cn2c([C@@H](N)Cc3ccccc3)nnc2[C@@H](Cc2c[nH]c3ccccc23)NC(=O)C(C)(C)N)cc1`, for which the negative logarithm of the IC50 (pIC50) in assay [1] and in assay [2] was < 6.00 throughout. The pKi in assay [4] was < 6.00.
For the compound `COc1ccc(Cn2c([C@H](Cc3ccccc3)NC(C)=O)nnc2[C@@H](Cc2c[nH]c3ccccc23)NC(=O)C(C)(C)N)cc1`, the pIC50 in assay [1] and in assay [2] was < 6.00 throughout. Besides, the pKi in assay [4] is < 6.00.
For `COc1ccc(Cn2c([C@@H](Cc3c[nH]c4ccccc34)NC(C)=O)nnc2[C@@H](Cc2c[nH]c3ccccc23)NC(=O)c2ccccn2)cc1`, the pIC50 was 8.52 in assay [1] and 8.70 in assay [2]. The pKi in assay [4] was 8.05.
With `COc1ccc(Cn2c([C@@H](Cc3c[nH]c4ccccc34)NC(C)=O)nnc2[C@@H](Cc2c[nH]c3ccccc23)NC(=O)[C@@H](N)CCCCN)cc1`, the pKi in assay [6] is 8.60. Also, in assay [7], the pEC50 is 8.40 and the Emax amounted to 89%.
The like results for `COc1ccc(Cn2c([C@@H](Cc3c[nH]c4ccccc34)NC(=O)[C@H](CC(C)C)NC(=O)[C@H](CC(C)C)NC(C)=O)nnc2[C@@H](Cc2c[nH]c3ccccc23)NC(=O)C(C)(C)O)cc1` were, in that order, 8.52, 7.13 and 75%.
Consider `COc1ccc(Cn2c([C@@H](Cc3ccccc3)NC(C)=O)nnc2[C@@H](Cc2c[nH]c3ccccc23)NC(=O)C2=CCCCO2)cc1`, for which the pIC50 in assay [1] is 8.40; in assay [2], 8.52. The result in assay [3] was Active. For the same compound, the negative logarithm of the Ki (pKi) in assay [4] is 8.05.
Consider `COc1ccc(Cn2c([C@@H](N)Cc3c[nH]c4ccccc34)nnc2[C@@H](Cc2c[nH]c3ccccc23)NC(=O)C(C)(C)N)cc1`, for which the pIC50 in assay [1] and in assay [2] was < 6.00 each time. For the same compound, the pKi in assay [4] was < 6.00.
For the compound `COc1ccc(Cn2c([C@@H](Cc3c[nH]c4ccccc34)NC(C)=O)nnc2[C@@H](Cc2c[nH]c3ccccc23)NC(=O)C(C)(C)N)cc1`, the pIC50 in assay [2] was 7.66. This compound had a pKi in assay [4] of 7.92.
`COc1ccc(Cn2c([C@@H](Cc3c[nH]c4ccccc34)NC(=O)[C@H](CC(C)C)NC(=O)[C@H](CC(C)C)NC(C)=O)nnc2[C@@H](Cc2c[nH]c3ccccc23)NC(=O)C(C)(C)N)cc1` showed a negative-log Ki (pKi) in assay [6] of 7.52. Besides, in assay [7], the pEC50 is 9.10 and the Emax was 80%.
As to `COc1ccc(Cn2c([C@@H](Cc3ccccc3)NC(C)=O)nnc2[C@@H](Cc2c[nH]c3ccccc23)NC(=O)C(C)(C)N)cc1`, the pIC50 in assay [1] is 7.05; in assay [2] it was 7.15. Besides, in assay [4], the pKi is 7.34.
`COc1ccc(Cn2c(C(Cc3c[nH]c4ccccc34)NC(=O)C3CCNCC3)nnc2[C@@H](Cc2c[nH]c3ccccc23)NC(=O)C(CC(C)C)NC(=O)C(CC(C)C)NC(C)=O)cc1` (single isomer, unassigned) gave a pKi in assay [6] of 8.70. In assay [7], the pEC50 is 8.36 and the Emax was found to be 108%.
The like results for `COC(=O)[C@H](CC(C)C)NC(=O)C(CC(C)C)C(=O)N[C@H](Cc1c[nH]c2ccccc12)c1nnc([C@@H](Cc2c[nH]c3ccccc23)NC(=O)[C@@H](N)CCCCN)n1Cc1ccc(OC)cc1` (stereo partly drawn) were, in that order, 6.66, 7.09 and 82%.
For `COc1ccc(Cn2c([C@H](Cc3c[nH]c4ccccc34)NC(=O)[C@H]3CNCCO3)nnc2[C@@H](Cc2c[nH]c3ccccc23)NC(=O)[C@@H](CC(C)C)NC(=O)[C@@H](CC(C)C)NC(C)=O)cc1` (stereo in doubt), the pKi in assay [6] was 7.30. For the same compound, in assay [7], the pEC50 is 7.22 and the Emax worked out at 75%.
In the same order, the values of `COc1ccc(Cn2c([C@@H](Cc3c[nH]c4ccccc34)NC(=O)C(CC(C)C)C(=O)N[C@@H](CC(C)C)C(N)=O)nnc2[C@@H](Cc2c[nH]c3ccccc23)NC(=O)[C@@H](N)CCCCN)cc1` (mixture of isomers) are 6.68, 6.77 and 60%.
For `COc1ccc(Cn2c([C@@H](Cc3c[nH]c4ccccc34)NC=O)nnc2[C@@H](Cc2c[nH]c3ccccc23)NC(=O)[C@@H](N)CCCCN)cc1`, the pKi in assay [6] is 8.10. Moreover, in assay [7], the pEC50 is 8.00 and the Emax turned out to be 89%.
With `COc1ccc(Cn2c([C@@H](Cc3ccccc3)NC=O)nnc2[C@@H](Cc2c[nH]c3ccccc23)NC(=O)c2ccccn2)cc1`, the pIC50 in assay [1] is 8.52; in assay [2] it was 8.10. Further, the outcome in assay [3] was Active. In assay [4], this compound gave a pKi of 8.10.
On to `COc1ccc(Cn2c([C@@H](Cc3ccccc3)NC(C)=O)nnc2[C@@H](Cc2c[nH]c3ccccc23)NC(=O)[C@@H]2CNCCO2)cc1`, for which the pIC50 in assay [1] was 8.52; in assay [2] it was 8.05. Besides, in assay [3], the result was Active. Besides, the pKi in assay [4] is 8.70.
Take `COc1ccc(Cn2c([C@H](N)Cc3c[nH]c4ccccc34)nnc2[C@@H](Cc2c[nH]c3ccccc23)NC(=O)C(C)(C)N)cc1`: the pIC50 in assay [1] was 7.05; in assay [2], 6.89. The pKi in assay [4] was 6.88.
As for `COc1ccc(Cn2c([C@@H](Cc3ccccc3)NC(C)=O)nnc2[C@@H](Cc2c[nH]c3ccccc23)NC(=O)c2ccccn2)cc1`, the outcome in assay [3] was Active.
For the compound `COc1ccc(Cn2c([C@H](Cc3c[nH]c4ccccc34)NC(C)=O)nnc2[C@@H](Cc2c[nH]c3ccccc23)NC(=O)C(C)(C)N)cc1`, the pIC50 in assay [1] and in assay [2] was < 6.00 throughout. In addition, the pKi in assay [4] was < 6.00.
Turning to `COc1ccc(Cn2c([C@@H](N)Cc3ccccc3)nnc2[C@@H](Cc2c[nH]c3ccccc23)NC(=O)c2ccccn2)cc1`, the pIC50 in assay [1] was 6.82; in assay [2] it was 6.49. This compound gave a pKi in assay [4] of 7.21.
The like results for `COc1ccc(Cn2c([C@H](N)Cc3ccccc3)nnc2[C@@H](Cc2c[nH]c3ccccc23)NC(=O)c2ccccn2)cc1` were, in that order, 8.40, 8.15 and 7.74.
On to `COc1ccc(Cn2c([C@@H](Cc3c[nH]c4ccccc34)NC(=O)[C@H](CC(C)C)NC(=O)[C@H](CC(C)C)NC(C)=O)nnc2[C@@H](Cc2c[nH]c3ccccc23)NC(=O)[C@@H](N)CCCCN)cc1`, for which, in assay [8], the pEC50 is 7.15 and the Emax was -37%. The same compound showed a pKi in assay [6] of 6.96.
Regarding `CC(C)C[C@H](NC(=O)[C@H](CC(C)C)NC(=O)[C@@H](Cc1c[nH]c2ccccc12)NC(=O)[C@H](Cc1ccccc1)NC(=O)[C@@H](Cc1c[nH]c2ccccc12)NC(=O)[C@@H](N)CCCCN)C(N)=O`, in assay [8], the pEC50 is 7.00 and the Emax was -55%. Further, the negative-log Ki (pKi) in assay [6] is 6.59.
For `COc1ccc(Cn2c([C@@H](Cc3c[nH]c4ccccc34)NC=O)nnc2[C@@H](Cc2c[nH]c3ccccc23)NC(=O)C(C)(C)N)cc1`, the results for the pIC50 in assay [1] and in assay [2] were 7.48 and 7.22, respectively. The compound further gave a pKi in assay [4] of 7.34.

These data come from ChEMBL document CHEMBL3797137, “New ligands of the ghrelin receptor based on the 1,2,4-triazole scaffold by introduction of a second chiral center” (Bioorg Med Chem Lett, 2016).
